Source: PubChem BioAssay AID493090 (Southern Research Specialized Biocontainment Screening …, 2011)
Activity calls are given as the source filed them.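 Rule for the calls: active = cell viability under 70% at any tested concentration, a measure not printed in our tables; inactive = the rest.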

system: HEp-2 viability, luminescence cytotoxicity counter-screen; experiment: HEp-2 cell cytotoxicity, dose response, cytotoxicity control for RSV inhibitor project, synthesized compounds, set 5 (AID 493090)
In short: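 System – HEp-2 human cell line, uninfected, for cytotoxicity · Input – 10,595 HEp-2 cells per well · Buffer or medium – DMEM/F12 assay medium with 0.5% DMSO final · Compound – 8 points, 1:2 steps, 0.39–50 µM · Times – 6 d compound exposure, 37 °C · Signal – CellTiter-Glo luminescence · Evaluation – % viability vs cell controls, CC50 from constrained four-parameter fit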

Compound | CC50
CC(=O)c1ccccc1NC(=O)[C@@H]1CCCN1S(=O)(=O)c1cccc2cccnc12 | > 50 µM (inactive)
COCCCNC(=O)c1ccc(Cn2c(=O)c3ccccc3n(Cc3ccc(C)cc3)c2=O)cc1 | > 50 µM (inactive)
Cc1ncccc1NC(=O)[C@@H]1CCCN1S(=O)(=O)c1cccc2cccnc12 | > 50 µM (inactive)
CCOC(=O)c1ccc2[nH]c3c(c2c1)CN(C)CC3 | > 50 µM (inactive)
